Converted amounts (≈) assume the structure as drawn.
Legend:
Assay type in all cases: functional
Enterobacter cloacae = assay: Minimum inhibitory concentration in vitro against Enterobacter cloacae MA 2646
Streptococcus pyogenes [1] = assay: Minimum inhibitory concentration was evaluated in vitro against Streptococcus pyogenes C 203
Procedure, shortened: (§1)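 Standard microtitration broth assay against a panel of 10 Gram-positive and Gram-negative organisms. MIC read in µg/mL and averaged over multiple experiments.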

Streptococcus pneumoniae = assay: Minimum inhibitory concentration was evaluated in vitro against Streptococcus pneumoniae SV-1; procedure, shortened: as §1
Staphylococcus aureus [2] = assay: Minimum inhibitory concentration was evaluated in vitro against Staphylococcus aureus UC 76; procedure, shortened: as §1
Staphylococcus aureus [3] = assay: Minimum inhibitory concentration was evaluated in vitro against Staphylococcus aureus H 228; procedure, shortened: as §1
Streptococcus pyogenes [4] = assay: Compounds were evaluated in vivo for antibacterial activity for mouse protection against Streptococcus pyogenes C 203 after oral administration; conditions: for ED50: Streptococcus pyogenes, C 203, po, read-out: PD50
Klebsiella pneumoniae = assay: Minimum inhibitory concentration was evaluated in vitro against Klebsiella pneumoniae MGH2; procedure, shortened: as §1
Enterococcus faecalis = assay: Minimum inhibitory concentration was evaluated in vitro against Enterococcus faecalis MGH-2; procedure, shortened: as §1
Escherichia coli = assay: Antibacterial activity in vitro against Escherichia coli Vogel; procedure, shortened: as §1
Pseudomonas aeruginosa = assay: Minimum inhibitory concentration was evaluated in vitro against Pseudomonas aeruginosa UI-18; procedure, shortened: as §1
Streptococcus pyogenes [5] = assay: Antibacterial activity measured as mouse protection against Streptococcus pyogenes C 203 after subcutaneous administration; conditions: for ED50: Streptococcus pyogenes, C 203, sc, read-out: PD50
Providencia rettgeri = assay: Minimum inhibitory concentration was evaluated in vitro against Providencia rettgeri M1771; procedure, shortened: as §1
[6] = Enterobacter cloacae, read-out: MIC
[7] = Streptococcus pyogenes, read-out: MIC
[8] = Streptococcus pneumoniae, read-out: MIC
[9] = Staphylococcus aureus, read-out: MIC
[10] = Klebsiella pneumoniae, read-out: MIC
[11] = Enterococcus faecalis, read-out: MIC
[12] = Escherichia coli, read-out: MIC
[13] = Pseudomonas aeruginosa, read-out: MIC
[14] = Providencia rettgeri, read-out: MIC

Structure (SMILES)	MIC (Enterobacter cloacae; [6])	MIC (Streptococcus pyogenes [1]; [7])	MIC (Streptococcus pneumoniae; [8])	MIC (Staphylococcus aureus [2]; [9])	MIC (Staphylococcus aureus [3]; [9])	ED50 (Streptococcus pyogenes [4])	MIC (Klebsiella pneumoniae; [10])	MIC (Enterococcus faecalis; [11])	MIC (Escherichia coli; [12])	MIC (Pseudomonas aeruginosa; [13])	ED50 (Streptococcus pyogenes [5])	MIC (Providencia rettgeri; [14])	also measured
CN[C@H](C)[C@@H]1CCN(c2cc3c(cc2F)c(=O)c(C(=O)O)cn3C2CC2)C1	0.2 µg/mL (≈ 0.536 µM)	0.05 µg/mL (≈ 0.134 µM)	0.05 µg/mL (≈ 0.134 µM)	0.05 µg/mL (≈ 0.134 µM)	0.2 µg/mL (≈ 0.536 µM)	36 mg/kg	0.4 µg/mL (≈ 1.07 µM)	0.2 µg/mL (≈ 0.536 µM)	0.1 µg/mL (≈ 0.268 µM)	1.6 µg/mL (≈ 4.28 µM)	3 mg/kg	0.8 µg/mL (≈ 2.14 µM)	
CN[C@@H](C)[C@H]1CCN(c2c(F)c(N)c3c(=O)c(C(=O)O)cn(C4CC4)c3c2F)C1	0.4 µg/mL (≈ 0.984 µM)	1.6 µg/mL (≈ 3.94 µM)	0.8 µg/mL (≈ 1.97 µM)	0.4 µg/mL (≈ 0.984 µM)	0.8 µg/mL (≈ 1.97 µM)		0.8 µg/mL (≈ 1.97 µM)	1.6 µg/mL (≈ 3.94 µM)	0.4 µg/mL (≈ 0.984 µM)	3.1 µg/mL (≈ 7.63 µM)		1.6 µg/mL (≈ 3.94 µM)	
CN[C@H](C)[C@H]1CCN(c2cc3c(cc2F)c(=O)c(C(=O)O)cn3C2CC2)C1	0.2 µg/mL (≈ 0.536 µM)	0.1 µg/mL (≈ 0.268 µM)		0.05 µg/mL (≈ 0.134 µM)	0.4 µg/mL (≈ 1.07 µM)		0.4 µg/mL (≈ 1.07 µM)	0.2 µg/mL (≈ 0.536 µM)	0.2 µg/mL (≈ 0.536 µM)	3.1 µg/mL (≈ 8.3 µM)		0.8 µg/mL (≈ 2.14 µM)	MIC (Streptococcus pneumoniae): 0.2 µg/mL (≈ 0.536 µM); PD50 (Streptococcus pyogenes [4]): 82 mg/kg; PD50 (Streptococcus pyogenes [5]): 7 mg/kg
C[C@H](N)[C@H]1CCN(c2c(F)c(N)c3c(=O)c(C(=O)O)cn(C4CC4)c3c2F)C1 (stereo in doubt; 32F-S,S)	0.05 µg/mL (≈ 0.127 µM)		0.025 µg/mL (≈ 0.0637 µM)		0.025 µg/mL (≈ 0.0637 µM)	> 25 mg/kg	0.1 µg/mL (≈ 0.255 µM)	0.05 µg/mL (≈ 0.127 µM)	0.05 µg/mL (≈ 0.127 µM)	0.4 µg/mL (≈ 1.02 µM)	7 mg/kg	0.4 µg/mL (≈ 1.02 µM)	MIC (Streptococcus pyogenes [1]): 0.05 µg/mL (≈ 0.127 µM); MIC (Staphylococcus aureus [2]): 0.013 µg/mL (≈ 0.0331 µM)
CCN[C@H](C)[C@@H]1CCN(c2cc3c(cc2F)c(=O)c(C(=O)O)cn3C2CC2)C1	0.2 µg/mL (≈ 0.516 µM)	0.05 µg/mL (≈ 0.129 µM)	0.05 µg/mL (≈ 0.129 µM)	0.025 µg/mL (≈ 0.0645 µM)	0.1 µg/mL (≈ 0.258 µM)		0.4 µg/mL (≈ 1.03 µM)	0.1 µg/mL (≈ 0.258 µM)	0.2 µg/mL (≈ 0.516 µM)	6.3 µg/mL (≈ 16.3 µM)		0.8 µg/mL (≈ 2.06 µM)	
CCN[C@H](C)[C@@H]1CCN(c2c(F)cc3c(=O)c(C(=O)O)cn(C4CC4)c3c2OC)C1	0.2 µg/mL (≈ 0.479 µM)	0.003 µg/mL (≈ 0.00719 µM)	0.003 µg/mL (≈ 0.00719 µM)	0.003 µg/mL (≈ 0.00719 µM)	0.013 µg/mL (≈ 0.0311 µM)	3 mg/kg	0.4 µg/mL (≈ 0.958 µM)	0.013 µg/mL (≈ 0.0311 µM)	0.2 µg/mL (≈ 0.479 µM)	3.1 µg/mL (≈ 7.43 µM)		0.8 µg/mL (≈ 1.92 µM)	
COc1c(N2CC[C@@H]([C@H](C)N)C2)c(F)cc2c(=O)c(C(=O)O)cn(C3CC3)c12	0.8 µg/mL (≈ 2.05 µM)	0.025 µg/mL (≈ 0.0642 µM)	0.025 µg/mL (≈ 0.0642 µM)	0.013 µg/mL (≈ 0.0334 µM)	0.05 µg/mL (≈ 0.128 µM)		0.4 µg/mL (≈ 1.03 µM)	0.05 µg/mL (≈ 0.128 µM)	0.4 µg/mL (≈ 1.03 µM)	1.6 µg/mL (≈ 4.11 µM)	6 mg/kg	0.4 µg/mL (≈ 1.03 µM)	
CCN[C@H](C)[C@@H]1CCN(c2nc3c(cc2F)c(=O)c(C(=O)O)cn3-c2ccc(F)cc2F)C1	0.8 µg/mL (≈ 1.74 µM)	0.2 µg/mL (≈ 0.434 µM)	0.2 µg/mL (≈ 0.434 µM)	0.05 µg/mL (≈ 0.109 µM)	0.2 µg/mL (≈ 0.434 µM)	10 mg/kg	1.6 µg/mL (≈ 3.47 µM)	0.4 µg/mL (≈ 0.869 µM)	0.8 µg/mL (≈ 1.74 µM)	3.1 µg/mL (≈ 6.73 µM)	6 mg/kg	3.1 µg/mL (≈ 6.73 µM)	
CCN[C@@H](C)[C@@H]1CCN(c2c(F)c(N)c3c(=O)c(C(=O)O)cn(C4CC4)c3c2F)C1 (stereo in doubt; 32H-S,R)													MIC (Enterobacter cloacae): 0.1 µg/mL (≈ 0.238 µM); MIC (Streptococcus pyogenes [1]): 0.013 µg/mL (≈ 0.0309 µM); MIC (Streptococcus pneumoniae): 0.013 µg/mL (≈ 0.0309 µM); MIC (Staphylococcus aureus [2]): 0.003 µg/mL (≈ 0.00714 µM); MIC (Staphylococcus aureus [3]): 0.013 µg/mL (≈ 0.0309 µM); PD50 (Streptococcus pyogenes [4]): 6 mg/kg; MIC (Klebsiella pneumoniae): 0.1 µg/mL (≈ 0.238 µM); MIC (Enterococcus faecalis): 0.025 µg/mL (≈ 0.0595 µM); MIC (Escherichia coli): 0.1 µg/mL (≈ 0.238 µM); MIC (Pseudomonas aeruginosa): 0.8 µg/mL (≈ 1.9 µM); PD50 (Streptococcus pyogenes [5]): 3 mg/kg; MIC (Providencia rettgeri): 0.4 µg/mL (≈ 0.951 µM)
CCN[C@H](C)[C@H]1CCN(c2cc3c(cc2F)c(=O)c(C(=O)O)cn3C2CC2)C1 (mixture of isomers; form 1)													MIC (Enterobacter cloacae): 0.4 µg/mL; MIC (Streptococcus pyogenes [1]): 0.2 µg/mL; MIC (Streptococcus pneumoniae): 0.2 µg/mL; MIC (Staphylococcus aureus [2]): 0.2 µg/mL; MIC (Staphylococcus aureus [3]): 0.4 µg/mL; MIC (Klebsiella pneumoniae): 0.8 µg/mL; MIC (Enterococcus faecalis): 0.4 µg/mL; MIC (Escherichia coli): 0.4 µg/mL; MIC (Pseudomonas aeruginosa): 6.3 µg/mL; MIC (Providencia rettgeri): 1.6 µg/mL
CCNCC1CCN(c2c(F)cc3c(=O)c(C(=O)O)cn(C4CC4)c3c2OC)C1 (centres undefined)	0.1 µg/mL (≈ 0.248 µM)	0.013 µg/mL (≈ 0.0322 µM)	0.013 µg/mL (≈ 0.0322 µM)	0.006 µg/mL (≈ 0.0149 µM)	0.025 µg/mL (≈ 0.062 µM)	4 mg/kg	0.2 µg/mL (≈ 0.496 µM)	0.05 µg/mL (≈ 0.124 µM)	0.1 µg/mL (≈ 0.248 µM)	1.6 µg/mL (≈ 3.97 µM)	0.4 mg/kg	0.4 µg/mL (≈ 0.991 µM)	

Source: ChEMBL document CHEMBL1126988, “Quinolone antibacterials containing the new 7-[3-(1-aminoethyl)-1- pyrrolidinyl] side chain: the effects of the 1-aminoethyl moiety and its stereochemical configurations on potency and in vivo efficacy” (J Med Chem, 1993)
